Shown are actives, neighbours in structure and some others; about 1.4% of the full set was active somewhere.
TbMetRS inhib = Trypanosoma brucei MetRS inhibition; purified T. brucei MetRS, ATP depletion, Kinase-Glo luminescence; inhibition, % at 11.9 µM; 0.4% of 360,000 active;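 active means inhibition above a per-plate cutoff of the control wells' mean inhibition plus 3 SD, cut at about 5.5% in these data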
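Measured by: Kinase-Glo luciferase luminescence reporting remaining unconsumed ATP. Material: purified T. brucei MetRS enzyme. Doses: 11.9 µM compound single dose, 0.9% DMSO. Medium: HEPES buffer containing pyrophosphatase, BSA, spermine, DTT. Times: 15 min preincubation, 2 h reaction, all 25 °C. Reagent: methionine, ATP and bulk E. coli tRNA.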
Efflux pump mplx = blocks antifungal efflux pumps in multiplex yeast assay. S. cerevisiae Candida pump triplex, Nile Red efflux. inhibition, % at 10 µM. 0.44% of 330,000 active. AID 485275;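 active means plate passing quality check with inhibition over a set limit, or well fluorescence over plate mean plus 4 SD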;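 further: Nile Red retained in pooled yeast measured as flow cytometry median fluorescence; higher means more Nile Red kept so more efflux inhibition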
CR mimetic SO = caloric restriction mimetics inhibiting age-related superoxide in yeast; superoxide response (% of plate mean), % at 10 µM; AID 2690; S. cerevisiae aged cells, superoxide DHE fluorescence; hits give low values; 0.18% of 330,000 active;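 active means superoxide response under a set limit, about three screen SD below normal, cut at about 65% in these data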;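 further: yeast aged for seven days with compound at 30 °C before DHE staining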
IDE inh = inhibitors of human insulin-degrading enzyme in cells. P14735. HEK cells, FAbetaB cleavage, fluorescence polarization. inhibition, % at 5.59 µM. 0.41% of 320,000 active. AID 434962;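 active means percent inhibition above the average of all tested compounds plus 3 SD, set per screening campaign, cut at about 16% in these data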;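 further: IDE supplied by intact live HEK cells; FP after avidin binding of uncleaved biotin substrate so inhibition keeps polarization high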
IDE cell activ = IDE (human) activation, cell-based; activation, % at 5.96 µM; 0.073% of 340,000 active; P14735; AID 493087; HEK cells, FAbeta-B cleavage, fluorescence polarization; 0% vehicle, 100% cell-free pure enzyme wells;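 active means activation above the mean of all tested compounds plus 3 SD, set per screening campaign, cut at about 17% in these data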
HDAC3 inhib = human HDAC3 inhibition | recombinant HDAC3, fluorogenic peptide/trypsin coupled, fluorescence | inhibition, % at 8.3 µM | 0.15% of 320,000 active | AID 2718; in the data active means inhibition above about 26%, passing the limit was not always enough
Target sequence (O15379 whole entry, looked up): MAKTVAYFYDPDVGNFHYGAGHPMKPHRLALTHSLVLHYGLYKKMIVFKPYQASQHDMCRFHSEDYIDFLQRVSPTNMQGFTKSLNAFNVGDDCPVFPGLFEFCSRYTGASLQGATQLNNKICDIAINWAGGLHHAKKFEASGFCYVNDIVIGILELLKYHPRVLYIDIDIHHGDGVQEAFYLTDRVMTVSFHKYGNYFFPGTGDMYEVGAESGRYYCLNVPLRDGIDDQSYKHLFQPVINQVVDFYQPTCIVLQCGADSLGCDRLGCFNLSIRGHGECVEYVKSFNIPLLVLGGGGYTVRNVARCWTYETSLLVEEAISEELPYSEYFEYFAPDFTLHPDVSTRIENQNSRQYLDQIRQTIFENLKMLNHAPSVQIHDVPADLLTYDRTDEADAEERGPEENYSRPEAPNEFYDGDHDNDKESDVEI
IDE inh confirm = confirmation of human insulin-degrading enzyme inhibitors in cells. 51% of 1,200 active. inhibition, % at 5.59 µM. shares compounds with IDE inh. HEK cells, FAbetaB cleavage, fluorescence polarization;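 active means mean inhibition across triplicate wells above the cutoff set by the earlier primary insulin-degrading enzyme screen, cut at about 16% in these data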
HEK293 tox = counter-screen for IDE inhibitors: cytotoxicity in HEK cells; shares compounds with IDE inh; HEK293 cytotoxicity, ATP luminescence; inhibition, % at 5.59 µM; 28% of 1,200 active; AID 449730; in the data active means inhibition above about 22%
A number is an active result; - = inactive; . = not tested or not shown.

SMILES	TbMetRS inhib	Efflux pump mplx	CR mimetic SO	IDE inh	IDE cell activ	HDAC3 inhib	IDE inh confirm	HEK293 tox
COc1ccccc1C(=O)Nc1ccccc1SC(=O)c1ccccc1OC	-	-	-	42.8	-	-	-	29.5
Cc1csc2c(N3CCN(C(=O)Nc4ccc(Cl)c(Cl)c4)CC3)ncnc12	-	-	-	21	-	-	-	-
CC(C)NC(=O)CSc1ccccc1C(=O)N1CCN(S(=O)(=O)Cc2ccccc2)CC1	-	.	.	.	-	.	.	.
O=C1CCSc2c1ccc1ccccc21	-	.	.	.	-	.	.	.
CCc1nnc(NC(=O)CSc2nc3c(c(=O)n2C)SC(C)C3)s1 (stereo unspecified)	-	-	-	17	-	-	-	-
Oc1ccc(/C=N/Nc2ccnc3cc(Cl)ccc23)c(O)c1O	-	-	-	-	-	-	.	.
CC(=O)N(C(C)=O)c1nc(-c2ccccc2)cn1/N=C/c1ccccc1	-	-	-	24.8	-	-	20.0	-
Nc1c(C=C2C=CC(=O)C=C2)c(=O)nc2sc(CC(=O)N3CCOCC3)nn12	-	-	-	-	-	-	.	.
COC1=CC(=Cc2c(N)n3nc(CC(=O)N4CCOCC4)sc3nc2=O)C=C(OC)C1=O	-	-	-	120.6	-	-	25.9	-
COC(=O)[C@@]1(Cc2ccc(OC)cc2)[C@H]2c3cc(C(=O)N4CCCC4)n(CCN4CCOCC4)c3C[C@H]2CN1C(=O)c1ccccc1	-	.	.	.	.	.	.	.
CC(=O)c1ccc(N2CCN(C(=S)Nc3ccccc3)CC2)cc1	-	-	-	-	-	-	.	.
O=C(NCCCN1CCOCC1)C(=O)N/N=C/c1cccc2ccccc12	-	-	-	16	-	-	-	-
Cc1cc(C)c2c(=O)n(CC(=O)NCCCN3CCOCC3)sc2n1	-	-	-	21.5	-	-	20.2	-
N#C/C(=C/c1ccc(O)c(O)c1)c1nc2ccccc2[nH]1	-	2.0	-	47.2	-	-	93.0	-
CS(=O)(=O)c1cccc(C(=O)Nc2ccc(-c3nc4ccccc4[nH]3)cc2)c1	-	-	-	28	-	-	-	36
CCC(CO)[n+]1c(C)cc(/C=C2\Sc3ccccc3N2Cc2ccccc2)cc1C (stereo unspecified)	-	-	-	43	-	26	54	100
C[C@H]1CN([C@@H](C)CO)C(=O)c2cccc(NC(=O)Nc3ccc(C(F)(F)F)cc3)c2O[C@@H]1CN(C)S(=O)(=O)c1ccccc1	-	-	-	-	-	.	.	.
O=C(Nc1ccc(F)c(Cl)c1)c1cc(C2CCCCN2C(=O)c2ccccc2)on1 (stereo unspecified)	-	.	.	.	.	.	.	.
Cc1ccc(C)c(C(=O)OCC(=O)Nc2cccc(S(=O)(=O)NC3=NCCCCC3)c2)c1	-	-	-	-	-	-	.	.
O=Cc1ccc(-c2ccccc2C(=O)O)o1	-	-	-	-	-	-	.	.
CSc1sc(-c2ccnc(=S)[nH]2)c(-c2ccccc2)c1C#N	-	-	-	-	.	-	.	.
COc1ccc(C)cc1S(=O)(=O)N1CCN(C(=O)c2ncoc2-c2cccc(F)c2)CC1	-	-	-	-	-	-	.	.
COc1cc(/C=C/C(=O)Nc2cc(C(F)(F)F)ccc2Cl)cc(OC)c1OC	-	-	-	17	-	-	-	-
C/C(=N\O)c1ccc2c3ccccc3n(C)c2c1	-	-	-	-	-	-	.	.
NC(=O)CC[C@@H]1NC(=O)[C@H](CO)NC(=O)c2cc([N+](=O)[O-])cc(I)c2NCCC[C@@H](C(N)=O)NC(=O)[C@H](Cc2ccc(O)cc2)NC1=O	.	-	-	-	.	-	.	.
SMILES	TbMetRS inhib	Efflux pump mplx	CR mimetic SO	IDE inh	IDE cell activ	HDAC3 inhib	IDE inh confirm	HEK293 tox
COc1ccc(-c2nc(-c3ccccn3)ncc2S(C)(=O)=O)cc1	-	-	-	-	-	-	.	.
O=C(CCCCl)Oc1ccc2cc(-c3ccc4ccccc4n3)c(=O)oc2c1	-	-	-	37	-	-	52	-
N#C/C(=C/c1ccc(Sc2nc3ccccc3[nH]2)o1)c1ccccc1F	-	-	-	-	-	-	.	.
Cc1ccc(NC(=O)Cn2sc3nc(C)cc(C)c3c2=O)c(Cl)c1	-	-	-	54	-	-	-	27
COc1ccccc1/C=C/C(=O)OCC(=O)c1c[nH]c2ccccc12	-	-	-	-	-	-	.	.
Cc1cc(C)c([N+](=O)[O-])cc1NCC(=O)N1CCN(c2ccccc2)CC1	-	-	-	21.8	-	-	-	-
CCSc1nnc(NC(=O)CSc2nc3c(c(=O)n2C)SC(C)C3)s1 (stereo unspecified)	-	-	-	-	-	-	.	.
CC1=CC(C)(C)Nc2ccc(OC(=O)CCN3C(=O)c4ccccc4C3=O)cc21	-	-	-	17	-	-	38	127
COc1ccc(NC(=O)C(OC(=O)c2cnccn2)c2ccccc2)cc1Cl (stereo unspecified)	-	-	-	-	-	-	.	.
CN(C(=O)COC(=O)c1c[nH]c2ccccc12)c1ccccc1	-	.	.	.	.	.	.	.
Cc1cc(C)c2c(=O)n(CC(=O)Nc3cccc(F)c3)sc2n1	-	-	-	21	-	.	-	113
Cc1cccc(N=Cc2[nH]c3ccc(Br)c(Cl)c3c2O)c1	-	-	-	22	-	-	23	-
O=C(Nc1ccc(C(=O)OC[C@@H]2CCCN3CCCC[C@H]23)cc1)c1cccc(Br)c1	-	-	-	32.5	-	-	-	-
Cn1c(SCC(=O)NCCc2ccc(S(N)(=O)=O)cc2)nc2ccccc2c1=O	-	-	-	40.7	-	-	-	-
Cc1ccc(C)c(S(=O)(=O)N2CCCC2CNC(=O)C(=O)NCC2CCCO2)c1 (stereo unspecified)	-	-	-	-	-	-	.	.
CCOC(=O)N1CCN(C(=O)CCc2ccc(S(=O)(=O)NC(C)(C)C)cc2)CC1	-	-	-	.	-	-	.	.
CN1/C(=C\C=C(/C#N)C(=O)Nc2ccccc2F)C(C)(C)c2ccccc21	-	-	-	24.8	-	-	35.2	-
O=C(N/N=C/c1c(O)ccc2ccccc12)c1cccc(C(F)(F)F)c1	-	-	-	180	-	-	137	115
O=C1Nc2ccccc2N=C(c2ccccc2)C1N(C(=O)c1ccnc2ccccc12)c1ccccc1 (stereo unspecified)	-	.	.	.	.	.	.	.
Cc1cc(C)c2c(=O)n(CC(=O)Nc3ccc(Cl)cc3)sc2n1	-	-	-	46	-	-	-	76
N#C/C(=C\c1ccc(Sc2ccccc2)o1)c1nc2ccccc2[nH]1	-	-	-	20.9	-	-	-	-
C=CCn1c(SCC(=O)N2CCN(C(=O)c3ccco3)CC2)nc2sc(CC)cc2c1=O	-	-	-	21.0	-	-	-	-

Source: PubChem BioAssay
